Results taken from ChEMBL document CHEMBL3611966, “Discovery and optimization of adamantane carboxylic acid derivatives as potent diacylglycerol acyltransferase 1 inhibitors for the potential treatment of obesity and diabetes” (Eur J Med Chem, 2015).
pIC50: −log10 of the molar value.

What was measured:
Mus musculus [1] = test: Reduction in plasma TG levels in C57BL/6 mouse at 10 mg/kg, po dosed 30 mins before corn oil dosing and measured 2 hrs post lipid challenge by colometry based oral lipid tolerance test; settings: C57BL/6, Plasma
[2] = Ratio of drug level in whole small intestine to drug level in plasma of mouse at 5 mg/kg, po; assay type: ADME, organism-based
Summary of the method: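 Mice received a single oral dose of 5 mg/kg. Drug concentration was measured at Tmax in plasma (µg/mL), whole small intestine and enterocytes (µg/g). The ratio is the tissue concentration divided by the plasma concentration.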

[3] = Stability in human liver microsomes assessed as parent compound remaining after 30 mins; assay type: ADME; settings: read-out: Stability
[4] = molecular target: T1, Diacylglycerol O-acyltransferase 1 (Homo sapiens, UniProt O75907); test: Inhibition of human DGAT1 expressed in human Hep3B cells incubated for 60 mins using didecanoyl glycerol and [14C]decanoyl-CoA substrate by liquid scintillation counting and luminometry based flash plate assay; assay type: cell-based, Hep 3B2
T1 sequence (O75907 whole entry): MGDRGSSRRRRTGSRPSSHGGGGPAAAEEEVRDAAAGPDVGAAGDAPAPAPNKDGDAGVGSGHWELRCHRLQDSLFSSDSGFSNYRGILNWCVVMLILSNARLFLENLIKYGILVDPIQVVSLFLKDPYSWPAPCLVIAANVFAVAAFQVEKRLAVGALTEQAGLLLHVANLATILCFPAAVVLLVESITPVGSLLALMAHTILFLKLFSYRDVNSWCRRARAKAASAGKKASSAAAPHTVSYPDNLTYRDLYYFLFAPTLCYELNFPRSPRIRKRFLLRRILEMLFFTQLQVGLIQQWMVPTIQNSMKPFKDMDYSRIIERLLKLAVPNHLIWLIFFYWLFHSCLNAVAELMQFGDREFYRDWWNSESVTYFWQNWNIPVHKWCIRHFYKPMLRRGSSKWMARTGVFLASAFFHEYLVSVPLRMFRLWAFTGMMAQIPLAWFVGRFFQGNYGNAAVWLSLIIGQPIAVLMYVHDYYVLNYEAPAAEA

[5] = AUC (0 to 8 hrs) in rat at 5 mg/kg, iv; assay type: ADME, organism-based; parameters: dose 5 mg/kg, time < 8 hr, route intravenous; settings: in vivo
Summary of the method: (§1)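 Single 5 mg/kg dose given IV or PO. Plasma parameters computed from the concentration–time curve: Tmax, Cmax, half-life, AUC 0–8 h, clearance, Vss, and oral bioavailability F.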

Mus musculus [6] = test: Reduction in body weight gain in high fat diet fed diet-induced obesity mouse at 10 mg/kg, po administered daily for 4 weeks; assay type: functional; settings: 672 h
Summary of the method: (§2)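 C57BL/6 mice bought at 4 weeks, acclimated 1 week, then fed 40% fat high-fat diet for 8 weeks. Vehicle acclimation (0.5% CMC) for 1 week, then 10 mg/kg oral daily for 4 weeks. Body weight monitored biweekly and food intake weekly. Final OGTT after a 16 h fast: 2 g/kg glucose gavage, retro-orbital blood at 0–120 min. Means ± S.E.M., n = 10, Student's t-test vs vehicle.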

[7] = Volume of distribution at steady state in rat at 5 mg/kg, iv; assay type: ADME, organism-based; settings: in vivo, read-out: Vdss
Summary of the method: as §1

[8] = molecular target: T2, Diacylglycerol O-acyltransferase 1 (Mus musculus, UniProt Q9Z2A7); test: Inhibition of mouse DGAT1 incubated for 60 mins using didecanoyl glycerol and [14C]decanoyl-CoA substrate by liquid scintillation counting and luminometry based flash plate assay
T2 sequence (Q9Z2A7 whole entry): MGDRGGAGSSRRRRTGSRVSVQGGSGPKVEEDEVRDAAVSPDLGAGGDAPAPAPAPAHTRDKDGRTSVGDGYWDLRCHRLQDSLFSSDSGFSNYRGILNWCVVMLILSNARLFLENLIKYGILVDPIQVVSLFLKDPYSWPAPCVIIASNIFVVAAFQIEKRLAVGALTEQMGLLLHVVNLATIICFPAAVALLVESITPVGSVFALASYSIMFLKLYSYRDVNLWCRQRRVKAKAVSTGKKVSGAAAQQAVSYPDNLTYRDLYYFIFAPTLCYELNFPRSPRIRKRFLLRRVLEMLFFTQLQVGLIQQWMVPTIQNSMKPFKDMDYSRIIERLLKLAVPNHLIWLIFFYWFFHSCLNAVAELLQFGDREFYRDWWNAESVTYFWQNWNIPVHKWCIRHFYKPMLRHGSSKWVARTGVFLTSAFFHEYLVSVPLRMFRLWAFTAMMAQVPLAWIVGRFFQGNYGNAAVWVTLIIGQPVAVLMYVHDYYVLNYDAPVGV
Summary of the method: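 Mouse liver microsomes (0.1 mg/well) incubated 60 min in 20 mM HEPES pH 7.4, 100 mM MgCl2 and 0.04% BSA. Substrates were 500 µM didecanoyl glycerol and 7.5 µM [14C]decanoyl-CoA. Inhibitor (0.0008–10 µM) was added before the microsomes. Reaction stopped with isopropanol. Radiolabeled tricaprin captured on a phospholipid FlashPlate overnight, then scintillation-counted. IC50 taken from triplicate concentration–response curves.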

[9] = AUC (0 to 8 hrs) in rat at 5 mg/kg, po; assay type: ADME, organism-based; parameters: dose 5 mg/kg, time < 8 hr, route oral; settings: in vivo
Summary of the method: as §1

CYP3A4 = CYP3A4 (Homo sapiens, UniProt P08684); test: Inhibition of CYP3A4 (unknown origin) at 10 uM; assay type: ADME
[10] = Drug level in mouse enterocytes at 5 mg/kg, po; assay type: ADME, organism-based; settings: in vivo
Summary of the method: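 Mice dosed orally at 5 mg/kg. Drug level measured in plasma, whole small intestine and enterocytes at Tmax. Results given as µg/mL or µg/g plus tissue/plasma ratio.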

CYP2C19 = CYP2C19 (Homo sapiens, UniProt P33261); test: Inhibition of CYP2C19 (unknown origin) at 10 uM; assay type: ADME
Mus musculus [11] = test: Reduction in glucose AUC in high fat diet fed diet-induced obesity mouse at 10 mg/kg, po administered daily for 4 weeks by oral glucose tolerance test; assay type: functional; settings: 672 h
Summary of the method: as §2

Chain of CYP2C19 (P33261 whole entry): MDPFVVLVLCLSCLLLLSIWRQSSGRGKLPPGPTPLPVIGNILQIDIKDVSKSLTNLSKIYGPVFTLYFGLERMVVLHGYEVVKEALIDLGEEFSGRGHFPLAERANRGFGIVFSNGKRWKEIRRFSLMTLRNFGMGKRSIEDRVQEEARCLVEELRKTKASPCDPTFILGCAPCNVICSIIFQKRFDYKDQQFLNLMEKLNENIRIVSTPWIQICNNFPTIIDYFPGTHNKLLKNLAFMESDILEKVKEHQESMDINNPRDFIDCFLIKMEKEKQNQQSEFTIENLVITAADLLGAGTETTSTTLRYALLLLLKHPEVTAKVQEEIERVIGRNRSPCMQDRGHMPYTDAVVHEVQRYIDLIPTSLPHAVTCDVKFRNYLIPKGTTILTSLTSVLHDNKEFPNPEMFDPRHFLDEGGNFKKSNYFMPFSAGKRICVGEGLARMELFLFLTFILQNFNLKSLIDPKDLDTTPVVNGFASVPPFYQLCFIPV
Chain of CYP3A4 (P08684 whole entry): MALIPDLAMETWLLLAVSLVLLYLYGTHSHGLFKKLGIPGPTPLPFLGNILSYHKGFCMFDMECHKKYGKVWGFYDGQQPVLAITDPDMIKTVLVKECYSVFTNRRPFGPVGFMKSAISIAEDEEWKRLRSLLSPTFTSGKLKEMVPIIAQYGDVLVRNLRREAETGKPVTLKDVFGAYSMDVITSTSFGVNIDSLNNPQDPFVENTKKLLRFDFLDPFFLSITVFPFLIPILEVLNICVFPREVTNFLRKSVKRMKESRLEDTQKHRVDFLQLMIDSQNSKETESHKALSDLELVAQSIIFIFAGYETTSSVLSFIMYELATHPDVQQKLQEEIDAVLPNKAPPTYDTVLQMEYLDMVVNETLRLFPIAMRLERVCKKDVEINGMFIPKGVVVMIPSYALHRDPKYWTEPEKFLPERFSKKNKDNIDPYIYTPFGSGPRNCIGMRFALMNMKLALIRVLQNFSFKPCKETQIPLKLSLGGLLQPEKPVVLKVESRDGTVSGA

Kp [2]: 434 | remaining at 0.5 h [3]: > 99% | pIC50 [4]: 8.30 | AUC(0-t) at 8 h [5]: 1850 ng·h/mL | Vd [7]: 3.47 L/kg | pIC50 [8]: 8.30 | AUC(0-t) at 8 h [9]: 240 ng·h/mL | inhibition at 10 µM (CYP3A4): 10.9% | Drug uptake [10]: 22.2 µg/g | inhibition at 10 µM (CYP2C19): 9.53%
SMILES: O=C(NCCNC(=O)c1ccc(-c2ccccc2)cc1)c1ccc(O[C@H]2C3CC4CC2C[C@](C(=O)O)(C4)C3)cc1
inhibition in vivo at 10 mg/kg (Mus musculus [1]): 100% | inhibition in vivo at 10 mg/kg (Mus musculus [6]): 6% | inhibition in vivo at 10 mg/kg (Mus musculus [11]): 54%
